Assays:
Assay type in all cases: functional
CCRF-CEM = test: Growth inhibition of human CCRF-CEM cells at 10 uM after 48 hrs by coulter counter method; settings: read-out: GI
Summary of the method: (§1)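 NCI 60-cell-line panel, single dose. Compound dissolved first in DMSO, then diluted in phosphate-buffered saline so that every final dilution held under 1% DMSO. Duplicate wells received cells at 6 × 10⁴ cells/ml. Controls held PBS/DMSO at the same dilution. Plates were incubated 48 h at 37 °C under 5% CO₂. Cells were then diluted 10-fold in saline and counted on a Coulter counter, with counts corrected for the dilution. Results are given as percent growth inhibition.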

HL-60(TB) = test: Growth inhibition of human HL-60(TB) cells at 10 uM after 48 hrs by coulter counter method; settings: HL-60, 48 h, read-out: GI
Summary of the method: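 Single-dose screen on the NCI 60-line panel (leukemia subpanel). Compound is dissolved in DMSO and diluted in PBS, with final DMSO below 1%. Duplicate wells hold 6 × 10⁴ cells/ml at 37 °C, 5% CO₂, for 48 h. Cells are counted by Coulter counter after 10-fold saline dilution. Read-out is percent growth versus PBS/DMSO controls, expressed as % growth inhibition.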

K562 = test: Growth inhibition of human K562 cells at 10 uM after 48 hrs by coulter counter method; settings: K562, 48 h, read-out: GI; summary of the method: as §1
MOLT-4 = test: Growth inhibition of human MOLT4 cells at 10 uM after 48 hrs by coulter counter method; settings: MOLT-4, 48 h, read-out: GI; summary of the method: as §1
RPMI-8226 = test: Growth inhibition of human RPMI8226 cells at 10 uM after 48 hrs by coulter counter method; settings: RPMI-8226, 48 h, read-out: GI; summary of the method: as §1
SR = test: Growth inhibition of human SR cells at 10 uM after 48 hrs by coulter counter method; settings: read-out: GI; summary of the method: as §1
A549 = test: Growth inhibition of human A549 cells at 10 uM after 48 hrs by coulter counter method; settings: A549, 48 h, read-out: GI; summary of the method: as §1
EKVX = test: Growth inhibition of human EKVX cells at 10 uM after 48 hrs by coulter counter method; settings: read-out: GI; summary of the method: as §1
NCI-H226 = test: Growth inhibition of human NCI-H226 cells at 10 uM after 48 hrs by coulter counter method; settings: NCI-H226, 48 h, read-out: GI; summary of the method: as §1
NCI-H23 = test: Growth inhibition of human NCI-H23 cells at 10 uM after 48 hrs by coulter counter method; settings: NCI-H23, 48 h, read-out: GI; summary of the method: as §1
NCI-H322M = test: Growth inhibition of human NCI-H322M cells at 10 uM after 48 hrs by coulter counter method; settings: read-out: GI; summary of the method: as §1
NCI-H522 = test: Growth inhibition of human NCI-H522 cells at 10 uM after 48 hrs by coulter counter method; settings: NCI-H522, 48 h, read-out: GI; summary of the method: as §1
HCT-116 = test: Growth inhibition of human HCT116 cells at 10 uM after 48 hrs by coulter counter method; settings: HCT-116, 48 h, read-out: GI; summary of the method: as §1
HCT-15 = test: Growth inhibition of human HCT15 cells at 10 uM after 48 hrs by coulter counter method; settings: HCT-15, 48 h, read-out: GI; summary of the method: as §1
HT-29 = test: Growth inhibition of human HT-29 cells at 10 uM after 48 hrs by coulter counter method; settings: HT-29, 48 h, read-out: GI; summary of the method: as §1
KM12 = test: Growth inhibition of human KM12 cells at 10 uM after 48 hrs by coulter counter method; settings: KM12, 48 h, read-out: GI; summary of the method: as §1
SF-268 = test: Growth inhibition of human SF268 cells at 10 uM after 48 hrs by coulter counter method; settings: SF-268, 48 h, read-out: GI; summary of the method: as §1
SF-295 = test: Growth inhibition of human SF295 cells at 10 uM after 48 hrs by coulter counter method; settings: SF-295, 48 h, read-out: GI; summary of the method: as §1
SNB-19 = test: Growth inhibition of human SNB19 cells at 10 uM after 48 hrs by coulter counter method; settings: SNB-19, 48 h, read-out: GI; summary of the method: as §1
SNB-75 = test: Growth inhibition of human SNB75 cells at 10 uM after 48 hrs by coulter counter method; settings: SNB-75, 48 h, read-out: GI; summary of the method: as §1
U-251 = test: Growth inhibition of human U251 cells at 10 uM after 48 hrs by coulter counter method; settings: U-251, 48 h, read-out: GI; summary of the method: as §1
LOX IMVI = test: Growth inhibition of human LOXIMVI cells at 10 uM after 48 hrs by coulter counter method; settings: read-out: GI; summary of the method: as §1
Malme-3M = test: Growth inhibition of human MALME-3M cells at 10 uM after 48 hrs by coulter counter method; settings: read-out: GI; summary of the method: as §1
M14 = test: Growth inhibition of human M14 cells at 10 uM after 48 hrs by coulter counter method; settings: M14, 48 h, read-out: GI; summary of the method: as §1
MDA-MB-435 = test: Growth inhibition of human MDA-MB-435 cells at 10 uM after 48 hrs by coulter counter method; settings: MDA-MB-435, 48 h, read-out: GI; summary of the method: as §1
SK-MEL-2 = test: Growth inhibition of human SK-MEL-2 cells at 10 uM after 48 hrs by coulter counter method; settings: SK-MEL-2, 48 h, read-out: GI; summary of the method: as §1
SK-MEL-28 = test: Growth inhibition of human SK-MEL-28 cells at 10 uM after 48 hrs by coulter counter method; settings: SK-MEL-28, 48 h, read-out: GI; summary of the method: as §1
SK-MEL-5 = test: Growth inhibition of human SK-MEL-5 cells at 10 uM after 48 hrs by coulter counter method; settings: SK-MEL-5, 48 h, read-out: GI; summary of the method: as §1
UACC-257 = test: Growth inhibition of human UACC257 cells at 10 uM after 48 hrs by coulter counter method; settings: UACC-257, 48 h, read-out: GI; summary of the method: as §1
UACC-62 = test: Growth inhibition of human UACC62 cells at 10 uM after 48 hrs by coulter counter method; settings: UACC-62, 48 h, read-out: GI; summary of the method: as §1
IGROV-1 = test: Growth inhibition of human IGROV1 cells at 10 uM after 48 hrs by coulter counter method; settings: IGROV-1, 48 h, read-out: GI; summary of the method: as §1
OVCAR-8 = test: Growth inhibition of human OVCAR8 cells at 10 uM after 48 hrs by coulter counter method; settings: OVCAR-8, 48 h, read-out: GI; summary of the method: as §1
NCI/ADR-RES = test: Growth inhibition of human NCI/ADR-RES cells at 10 uM after 48 hrs by coulter counter method; settings: read-out: GI; summary of the method: as §1
786-0 = test: Growth inhibition of human 786-0 cells at 10 uM after 48 hrs by coulter counter method; settings: 786-0, 48 h, read-out: GI; summary of the method: as §1
A498 = test: Growth inhibition of human A498 cells at 10 uM after 48 hrs by coulter counter method; settings: A498, 48 h, read-out: GI; summary of the method: as §1
ACHN = test: Growth inhibition of human ACHN cells at 10 uM after 48 hrs by coulter counter method; settings: read-out: GI; summary of the method: as §1
CAKI-1 = test: Growth inhibition of human Caki1 cells at 10 uM after 48 hrs by coulter counter method; settings: CAKI-1, 48 h, read-out: GI; summary of the method: as §1
SN12C = test: Growth inhibition of human SN12C cells at 10 uM after 48 hrs by coulter counter method; settings: read-out: GI; summary of the method: as §1
TK-10 = test: Growth inhibition of human TK10 cells at 10 uM after 48 hrs by coulter counter method; settings: TK-10, 48 h, read-out: GI; summary of the method: as §1
UO-31 = test: Growth inhibition of human UO31 cells at 10 uM after 48 hrs by coulter counter method; settings: UO-31, 48 h, read-out: GI; summary of the method: as §1
PC-3 = test: Growth inhibition of human PC3 cells at 10 uM after 48 hrs by coulter counter method; settings: PC-3, 48 h, read-out: GI; summary of the method: as §1
MCF7 = test: Growth inhibition of human MCF7 cells at 10 uM after 48 hrs by coulter counter method; settings: MCF7, 48 h, read-out: GI; summary of the method: as §1
BT-549 = test: Growth inhibition of human BT549 cells at 10 uM after 48 hrs by coulter counter method; settings: BT-549, 48 h, read-out: GI; summary of the method: as §1
T47D = test: Growth inhibition of human T47D cells at 10 uM after 48 hrs by coulter counter method; settings: read-out: GI; summary of the method: as §1
MDA-MB-468 = test: Growth inhibition of human MDA-MB-468 cells at 10 uM after 48 hrs by coulter counter method; settings: MDA-MB-468, 48 h, read-out: GI; summary of the method: as §1

NC1=CC(N)=NC2OC(c3ccccc3)=NN12 (stereo not given)
inhibition of growth at 10 µM (CCRF-CEM): < 10%
inhibition of growth at 10 µM (HL-60(TB)): 15.6%
inhibition of growth at 10 µM (K562): < 10%
inhibition of growth at 10 µM (MOLT-4): 10.4%
inhibition of growth at 10 µM (RPMI-8226): < 10%
inhibition of growth at 10 µM (SR): 10.4%
inhibition of growth at 10 µM (A549): < 10%
inhibition of growth at 10 µM (EKVX): < 10%
inhibition of growth at 10 µM (NCI-H226): < 10%
inhibition of growth at 10 µM (NCI-H23): < 10%
inhibition of growth at 10 µM (NCI-H322M): < 10%
inhibition of growth at 10 µM (NCI-H522): < 10%
inhibition of growth at 10 µM (HCT-116): < 10%
inhibition of growth at 10 µM (HCT-15): < 10%
inhibition of growth at 10 µM (HT-29): < 10%
inhibition of growth at 10 µM (KM12): < 10%
inhibition of growth at 10 µM (SF-268): < 10%
inhibition of growth at 10 µM (SF-295): 15.6%
inhibition of growth at 10 µM (SNB-19): < 10%
inhibition of growth at 10 µM (SNB-75): < 10%
inhibition of growth at 10 µM (U-251): < 10%
inhibition of growth at 10 µM (LOX IMVI): < 10%
inhibition of growth at 10 µM (Malme-3M): < 10%
inhibition of growth at 10 µM (M14): < 10%
inhibition of growth at 10 µM (MDA-MB-435): < 10%
inhibition of growth at 10 µM (SK-MEL-2): < 10%
inhibition of growth at 10 µM (SK-MEL-28): < 10%
inhibition of growth at 10 µM (SK-MEL-5): < 10%
inhibition of growth at 10 µM (UACC-257): < 10%
inhibition of growth at 10 µM (UACC-62): < 10%
inhibition of growth at 10 µM (IGROV-1): < 10%
inhibition of growth at 10 µM (OVCAR-8): < 10%
inhibition of growth at 10 µM (NCI/ADR-RES): < 10%
inhibition of growth at 10 µM (786-0): < 10%
inhibition of growth at 10 µM (A498): < 10%
inhibition of growth at 10 µM (ACHN): < 10%
inhibition of growth at 10 µM (CAKI-1): < 10%
inhibition of growth at 10 µM (SN12C): < 10%
inhibition of growth at 10 µM (TK-10): < 10%
inhibition of growth at 10 µM (UO-31): 27%
inhibition of growth at 10 µM (PC-3): < 10%
inhibition of growth at 10 µM (MCF7): < 10%
inhibition of growth at 10 µM (BT-549): < 10%
inhibition of growth at 10 µM (T47D): < 10%
inhibition of growth at 10 µM (MDA-MB-468): < 10%

Reference: ChEMBL document CHEMBL1926577, “Novel 1,3,4-heterodiazole analogues: synthesis and in-vitro antitumor activity” (2012)
